Source: ChEMBL document CHEMBL4350999, “Enhanced tumor retention of NTSR1-targeted agents by employing a hydrophilic cysteine cathepsin inhibitor” (Eur J Med Chem, 2019)
The source made the active and inactive calls. The rule behind the calls is not given here.

Tests used:
[1] = Drug uptake in stomach of SCID mouse xenografted with human HT-29 cells at 0.37 MBq/mouse, iv measured at 4 hrs using 177Lu labelled compound by gamma counter analysis; format: ADME, organism-based; conditions: in vivo
Summary of the method: (§1)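 Female SCID mice (5 weeks old) received s.c. flank HT-29 cells (5 × 10^6 in Matrigel). At ~80 mm3, two weeks later, mice were randomized and given 10 μCi (0.37 MBq) of purified 177Lu conjugate i.v. by tail vein. Mice were killed at 4, 24 or 72 h. Tissues were weighed and gamma counted as %ID/g, mean ± SD, n = 5. Tumor-to-tissue ratios were calculated.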

[2] = Drug uptake in muscle of SCID mouse xenografted with human HT-29 cells at 0.37 MBq/mouse, iv measured at 72 hrs using 177Lu labelled compound by gamma counter analysis; format: ADME, organism-based, Muscle tissue; conditions: in vivo
Summary of the method: (§2)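 Female SCID mice (5 weeks) bore s.c. flank xenografts of HT-29 cells (5 × 10^6 in Matrigel), used at about 80 mm3 (two weeks) and randomized. Each mouse received 10 μCi (0.37 MBq) of HPLC-purified 177Lu-conjugate via tail vein. Tissues were excised, weighed and gamma-counted, expressed as %ID/g; mean ± SD, n = 5.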

[3] = Drug uptake in SCID mouse xenografted with human HT-29 cells assessed as tumour retention at 0.37 MBq/mouse, iv measured at 24 hrs using 177Lu labelled compound by gamma counter analysis; format: ADME, organism-based; conditions: in vivo
Summary of the method: (§3)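 Female SCID mice bearing s.c. flank HT-29 xenografts (5 × 10^6 cells in Matrigel, ~80 mm3). Given 10 μCi (0.37 MBq) 177Lu conjugate i.v. by tail vein; groups sacrificed at 4, 24, 72 h. Tissues weighed and gamma-counted as %ID/g, excretion as %ID; n = 5, mean ± SD. Blocking arms: colchicine 1 mg/kg i.p. beforehand, or D-lysine 40 mg/kg co-injected.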

[4] = Octanol-PBS buffer distribution coefficient, log D of 177Lu labelled compound at pH 7.4 by radiometric analysis; format: physicochemical
Summary of the method: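 177Lu conjugate partitioned between 1-octanol and PBS pH 7.4. 100 μL aliquots from each layer were gamma counted, and LogD7.4 was calculated from the counts.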

[5] = Drug uptake in heart of SCID mouse xenografted with human HT-29 cells at 0.37 MBq/mouse, iv measured at 72 hrs using 177Lu labelled compound by gamma counter analysis; format: ADME, organism-based; conditions: in vivo; summary of the method: as §2
[6] = Drug excretion in SCID mouse xenografted with human HT-29 cells at 0.37 MBq/mouse, iv measured after 72 hrs using 177Lu labelled compound; format: ADME, organism-based; conditions: in vivo; summary of the method: as §3
[7] = Drug uptake in lung of SCID mouse xenografted with human HT-29 cells at 0.37 MBq/mouse, iv measured at 4 hrs using 177Lu labelled compound by gamma counter analysis; format: ADME, organism-based; conditions: in vivo; summary of the method: as §2
[8] = Drug uptake in lung of SCID mouse xenografted with human HT-29 cells at 0.37 MBq/mouse, iv measured at 72 hrs using 177Lu labelled compound by gamma counter analysis; format: ADME, organism-based; conditions: in vivo; summary of the method: as §2
[9] = Drug uptake in bone of SCID mouse xenografted with human HT-29 cells at 0.37 MBq/mouse, iv measured at 72 hrs using 177Lu labelled compound by gamma counter analysis; format: ADME, organism-based, Bone element; conditions: in vivo; summary of the method: as §2
[10] = Drug uptake in kidney of SCID mouse xenografted with human HT-29 cells at 0.37 MBq/mouse, iv measured at 4 hrs using 177Lu labelled compound by gamma counter analysis; format: ADME, organism-based; conditions: in vivo; summary of the method: as §2
[11] = 1-Octanol-PBS buffer distribution coefficient, log D of natEu labelled compound at pH 7.4 by time resolved fluorescence analysis; format: physicochemical
Summary of the method: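 natEu-labelled conjugate (300 μg) in 0.2 mL PBS pH 7.4 partitioned against 0.2 mL 1-octanol; 100 μL aliquots from each layer dried under vacuum and taken up in water. Time-resolved fluorescence read at 590 nm with 380 nm excitation, and LogD7.4 calculated from the two layers.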

[12] = Drug uptake in small intestine of SCID mouse xenografted with human HT-29 cells at 0.37 MBq/mouse, iv measured at 4 hrs using 177Lu labelled compound by gamma counter analysis; format: ADME, organism-based; conditions: in vivo; summary of the method: as §2
[13] = Ratio of drug uptake in SCID mouse xenograted with human HT-29 cells assessed as tumour retention to drug uptake in small intestine of SCID mouse xenografted with human HT-29 cells measured after 72 hrs using 177Lu labelled compound; format: ADME, tissue-based, Tumor/Small intestine; summary of the method: as §1
[14] = Drug excretion in SCID mouse xenografted with human HT-29 cells at 0.37 MBq/mouse, iv measured at 24 hrs using 177Lu labelled compound by gamma counter analysis; format: ADME, organism-based; conditions: in vivo; summary of the method: as §3
[15] = Drug uptake in pancreas of SCID mouse xenografted with human HT-29 cells at 0.37 MBq/mouse, iv measured at 4 hrs using 177Lu labelled compound by gamma counter analysis; format: ADME, organism-based; conditions: in vivo; summary of the method: as §2
[16] = Drug uptake in liver of SCID mouse xenografted with human HT-29 cells at 0.37 MBq/mouse, iv measured at 24 hrs using 177Lu labelled compound by gamma counter analysis; format: ADME, organism-based; conditions: in vivo; summary of the method: as §2
[17] = Drug uptake in muscle of SCID mouse xenografted with human HT-29 cells at 0.37 MBq/mouse, iv measured at 4 hrs using 177Lu labelled compound by gamma counter analysis; format: ADME, organism-based, Muscle tissue; conditions: in vivo; summary of the method: as §2
[18] = Drug uptake in pancreas of SCID mouse xenografted with human HT-29 cells at 0.37 MBq/mouse, iv measured at 24 hrs using 177Lu labelled compound by gamma counter analysis; format: ADME, organism-based; conditions: in vivo; summary of the method: as §2
[19] = Drug uptake in brain of SCID mouse xenografted with human HT-29 cells at 0.37 MBq/mouse, iv measured at 24 hrs using 177Lu labelled compound by gamma counter analysis; format: ADME, organism-based; conditions: in vivo; summary of the method: as §2
[20] = Drug uptake in spleen of SCID mouse xenografted with human HT-29 cells at 0.37 MBq/mouse, iv measured at 72 hrs using 177Lu labelled compound by gamma counter analysis; format: ADME, organism-based; conditions: in vivo; summary of the method: as §1
[21] = Drug uptake in stomach of SCID mouse xenografted with human HT-29 cells at 0.37 MBq/mouse, iv measured at 24 hrs using 177Lu labelled compound by gamma counter analysis; format: ADME, organism-based; conditions: in vivo; summary of the method: as §1
Cathepsin B = Cathepsin B (Homo sapiens, UniProt P07858); assay: Inhibition of human liver cathepsin B assessed as second order rate constant using Z-Arg-Arg-AMC as substrate measured every 5 mins for 1 hr by fluorescence assay
Summary of the method: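 Human liver cathepsin B, 2 nM final, in 0.1 M phosphate pH 5.8 (1 mM EDTA, 2.7 mM DTT, 0.03% Brij35). Enzyme mixed with conjugate (1–500 nM final), then Z-Arg-Arg-AMC added (800 μM final); 37 °C. […] Biological triplicate.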

[22] = Stability of 177Lu labelled compound in human serum assessed as parent compound remaining at 37 degC after 3 hrs by RP-HPLC analysis; format: ADME, cell-free; conditions: read-out: Stability
Summary of the method: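 Radioconjugate (1.5 mCi, 55.5 MBq) was incubated in 300 μL human serum at 37 °C. At 1, 3 and 24 h, acetonitrile was added and samples were spun at 12,000×g for 5 min. Supernatant was dried under nitrogen, reconstituted in water and analyzed by radio-HPLC.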

## Cc1cc(C)c(C(=O)OCC(=O)[C@H](CCCCNC(=O)CNC(=O)[C@@H](CO)NC(=O)[C@@H](CO)NC(=O)[C@@H](CO)NC(=O)Cn2cc(C[C@H](NC(=O)CN3CCN(CC(=O)O)CCN(CC(=O)O)CCN(CC(=O)O)CC3)C(=O)N[C@H](CO)C(=O)N[C@H](CO)C(=O)N[C@H](CO)C(=O)N[C@@H](CCCCN)C(=O)N3CCC[C@H]3C(=O)N(C)[C@@H](CCCNC(=N)N)C(=O)N[C@@H](CCCNC(=N)N)C(=O)N3CCC[C@H]3C(=O)N[C@@H](Cc3c(C)cc(O)cc3C)C(=O)N[C@H](C(=O)N[C@@H](CC(C)C)C(=O)O)C(C)(C)C)nn2)NC(=O)[C@H](Cc2ccccc2)NC(=O)OCc2ccccc2)c(C)c1
[1]
  Drug uptake: 1.7 % ID/g
[2]
  Drug uptake: 0.15 % ID/g
[3]
  Drug uptake: 10 % ID/g
[4]
  logD: -1.95
[5]
  Drug uptake: 0.4 % ID/g
[6]
  Drug excretion: 57 %ID
[7]
  Drug uptake: 4.5 % ID/g
[8]
  Drug uptake: 5 % ID/g
[9]
  Drug uptake: 1.1 % ID/g
[10]
  Drug uptake: 58.2 % ID/g
[11]
  logD: -2.1
[12]
  Drug uptake: 6.1 % ID/g
[13]
  Ratio: 0.9
[14]
  Drug excretion: 35 %ID
[15]
  Drug uptake: 0.89 % ID/g
[16]
  Drug uptake: 26 % ID/g
[17]
  Drug uptake: 0.53 % ID/g
[18]
  Drug uptake: 0.6 % ID/g
[19]
  Drug uptake: 0.04 % ID/g
[20]
  Drug uptake: 17 % ID/g
[21]
  Drug uptake: 0.9 % ID/g

## Cc1cc(O)cc(C)c1C[C@H](NC(=O)[C@@H]1CCCN1C(=O)[C@H](CCCNC(=N)N)NC(=O)[C@H](CCCNC(=N)N)N(C)C(=O)[C@@H]1CCCN1C(=O)[C@H](CCCCN)NC(=O)[C@@H](CO)NC(=O)[C@@H](CO)NC(=O)[C@@H](CO)NC(=O)[C@H](Cc1cn(CC(=O)N[C@H](CO)C(=O)N[C@H](CO)C(=O)N[C@H](CO)C(=O)NCC(=O)NCCCC[C@H](NC(=O)[C@H](Cc2ccccc2)NC(=O)OCc2ccccc2)C(=O)NCCc2ccccc2)nn1)NC(=O)CN1CCN(CC(=O)O)CCN(CC(=O)O)CCN(CC(=O)O)CC1)C(=O)N[C@H](C(=O)N[C@@H](CC(C)C)C(=O)O)C(C)(C)C
[1]
  Drug uptake: 1.6 % ID/g
[2]
  Drug uptake: 0.12 % ID/g
[3]
  Drug uptake: 5.1 % ID/g
[5]
  Drug uptake: 0.27 % ID/g
[6]
  Drug excretion: 73 %ID
[7]
  Drug uptake: 4.3 % ID/g
[8]
  Drug uptake: 1.2 % ID/g
[9]
  Drug uptake: 1 % ID/g
[10]
  Drug uptake: 64 % ID/g
[12]
  Drug uptake: 7.6 % ID/g
[14]
  Drug excretion: 56 %ID
[15]
  Drug uptake: 0.84 % ID/g
[16]
  Drug uptake: 8.3 % ID/g
[17]
  Drug uptake: 0.44 % ID/g
[18]
  Drug uptake: 0.77 % ID/g
[19]
  Drug uptake: 0.04 % ID/g
[20]
  Drug uptake: 18 % ID/g
[21]
  Drug uptake: 0.9 % ID/g

## Cc1cc(O)cc(C)c1C[C@H](NC(=O)[C@@H]1CCCN1C(=O)[C@H](CCCNC(=N)N)NC(=O)[C@H](CCCNC(=N)N)N(C)C(=O)[C@@H]1CCCN1C(=O)[C@H](CCCCN)NC(=O)[C@@H](CO)NC(=O)[C@@H](CO)NC(=O)[C@@H](CO)NC(=O)[C@H](Cc1cn(CCNC(=O)[C@H](CCCNC(=N)N)NC(=O)[C@H](CC(C)C)NC(=O)C2OC2C(=O)O)nn1)NC(=O)CN1CCN(CC(=O)O)CCN(CC(=O)O)CCN(CC(=O)O)CC1)C(=O)N[C@H](C(=O)N[C@@H](CC(C)C)C(=O)O)C(C)(C)C (stereo partly drawn)
[1]
  Drug uptake: 0.34 % ID/g
[2]
  Drug uptake: 0.03 % ID/g
[3]
  Drug uptake: 6.2 % ID/g
[4]
  logD: -3.78
[5]
  Drug uptake: 0.04 % ID/g
[6]
  Drug excretion: 80.8 %ID
[7]
  Drug uptake: 0.53 % ID/g
[8]
  Drug uptake: 0.3 % ID/g
[9]
  Drug uptake: 0.6 % ID/g
[10]
  Drug uptake: 67 % ID/g
[11]
  logD: -3.69
[12]
  Drug uptake: 3.5 % ID/g
[13]
  Ratio: 1.7
[14]
  Drug excretion: 69 %ID
[15]
  Drug uptake: 0.19 % ID/g
Cathepsin B
  K: 67000 M⁻¹ s⁻¹
[16]
  Drug uptake: 0.73 % ID/g
[17]
  Drug uptake: 0.09 % ID/g
[22]
  remaining at 3 h: 65.6%
[18]
  Drug uptake: 0.18 % ID/g
[19]
  Drug uptake: 0.02 % ID/g
[20]
  Drug uptake: 1.9 % ID/g
[21]
  Drug uptake: 0.33 % ID/g

## Cc1cc(O)cc(C)c1C[C@H](NC(=O)[C@@H]1CCCN1C(=O)[C@H](CCCNC(=N)N)NC(=O)[C@H](CCCNC(=N)N)N(C)C(=O)[C@@H]1CCCN1C(=O)[C@H](CCCCN)NC(=O)[C@@H](CO)NC(=O)[C@@H](CO)NC(=O)[C@@H](CO)NC(=O)[C@H](Cc1cn(CCNC(=O)[C@H](CCCNC(=N)N)NC(=O)[C@H](CC(C)C)NC(=O)CCC(=O)O)nn1)NC(=O)CN1CCN(CC(=O)O)CCN(CC(=O)O)CCN(CC(=O)O)CC1)C(=O)N[C@H](C(=O)N[C@@H](CC(C)C)C(=O)O)C(C)(C)C
[1]
  Drug uptake: 0.27 % ID/g
[2]
  Drug uptake: 0.01 % ID/g
[3]
  Drug uptake: 4.4 % ID/g
[4]
  logD: -3.51
[6]
  Drug excretion: 91.6 %ID
[7]
  Drug uptake: 0.37 % ID/g
[8]
  Drug uptake: 0.24 % ID/g
[9]
  Drug uptake: 0.12 % ID/g
[10]
  Drug uptake: 57 % ID/g
[11]
  logD: -3.71
[12]
  Drug uptake: 2.9 % ID/g
[14]
  Drug excretion: 84.7 %ID
[15]
  Drug uptake: 0.12 % ID/g
Cathepsin B
  inhibition: inactive
[16]
  Drug uptake: 0.4 % ID/g
[17]
  Drug uptake: 0.04 % ID/g
[22]
  remaining at 3 h: 74.3%
[18]
  Drug uptake: 0.11 % ID/g
[19]
  Drug uptake: 0.01 % ID/g
[20]
  Drug uptake: 0.8 % ID/g
[21]
  Drug uptake: 0.15 % ID/g
